Results published in ChEMBL document CHEMBL1671803, “Synthesis and evaluation of 11C-labeled imidazo[2,1-b]benzothiazoles (IBTs) as PET tracers for imaging β-amyloid plaques in Alzheimer's disease” (J Med Chem, 2011).
The source made the active and inactive calls. The calls are words filed in the database; no cut-off is given here.

Assays:
[1] = target: T1, Amyloid-beta precursor protein (Homo sapiens, UniProt P05067); test: Displacement of [3H]PiB from human amyloid beta (1-40) at 100 nM after 180 mins by liquid scintillation counter
[2] = target: T1, Amyloid-beta precursor protein; test: Displacement of [3H]PiB from human amyloid beta (1-42) at 100 nM after 180 mins by liquid scintillation counter
[3] = Octanol-phosphate buffered saline partition coefficient, log P of the compound at pH 7.4; format: physicochemical
[4] = test system: Brain; test: Drug uptake in Balb-C mouse brain at 4-6 MBq after 30 mins by gamma counting; format: ADME, tissue-based; details: in vivo, 0.5 h
Summary of the method: (§1)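 Normal male Balb-C mice were given an iv [11C]-labeled compound. Brain uptake was measured as %ID/g at 5 and 30 min post-injection (n=5). Clearance is expressed as the 5 min/30 min %ID/g ratio.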

[5] = test system: Brain; test: Drug uptake in Balb-C mouse brain at 4-6 MBq by gamma counting; details: in vivo
[6] = test system: Brain; test: Ratio of drug uptake in Balb-C mouse brain after 5 mins to drug uptake in Balb-C mouse brain after 30 mins; format: ADME, tissue-based; details: in vivo; summary of the method: as §1
[7] = test system: Mus musculus; test: Binding affinity to amyloid beta in telencephalon region in iv dosed APP/PS1 transgenic C57BL6/J mouse alzheimer's disease model after 5 to 30 mins by autoradiography analysis relative to control; format: functional, organism-based
Summary of the method: (§2)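 APP/PS1 (ARTE10) homozygous female mice, 22 months old, with age- and gender-matched C57BL6/J female controls (two each). A single tail-vein bolus of [11C]5 mixed with [3H]1a (7.2 MBq) was given. Readouts were telencephalon/cerebellum ratios from three sources: μPET/CT coregistered to an MRI template (summed 20-30 min), dual-label digital autoradiography of 12 μm sections, and regional biodistribution, all at 30 min p.i.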

[8] = test system: Mus musculus; test: Binding affinity to amyloid beta in telencephalon region in APP/PS1 transgenic C57BL6/J mouse alzheimer's disease model at 50.2 MBq, iv after 5 to 30 mins by micro PET examination relative to control; format: functional, organism-based; details: 50.2 M, tested as the 11C-labelled form; summary of the method: as §2
[9] = test system: Mus musculus; test: Binding affinity to amyloid beta in cerebellum region in APP/PS1 transgenic C57BL6/J mouse alzheimer's disease model at 50.2 MBq, iv after 5 to 30 mins by micro PET examination relative to control; format: functional, organism-based; details: 50.2 M, tested as the 11C-labelled form; summary of the method: as §2
[10] = test system: Mus musculus; test: Binding affinity to amyloid beta in cerebellum region in APP/PS1 transgenic C57BL6/J mouse alzheimer's disease model at 50.2 MBq, iv after 5 to 30 mins by MRI examination relative to control; format: functional, organism-based; details: 50.2 M, tested as the 11C-labelled form; summary of the method: as §2
[11] = test system: Mus musculus; test: Binding affinity to amyloid beta in telencephalon region in APP/PS1 transgenic C57BL6/J mouse alzheimer's disease model at 50.2 MBq, iv after 5 to 30 mins by MRI examination relative to control; format: functional, organism-based; details: 50.2 M, tested as the 11C-labelled form; summary of the method: as §2
[12] = test system: Mus musculus; test: Binding affinity to amyloid beta in cerebellum region in APP/PS1 transgenic C57BL6/J mouse alzheimer's disease model at 50.2 MBq, iv after 5 to 30 mins by autoradiography analysis relative to control; format: functional, organism-based; details: 50.2 M, tested as the 11C-labelled form; summary of the method: as §2
[13] = test system: Mus musculus; test: Binding affinity to amyloid beta in telencephalon region in APP/PS1 transgenic C57BL6/J mouse alzheimer's disease model at 50.2 MBq, iv after 5 to 30 mins by autoradiography analysis relative to control; format: functional, organism-based; details: 50.2 M, tested as the 11C-labelled form; summary of the method: as §2
[14] = test system: Mus musculus; test: Binding affinity to amyloid beta in iv dosed telencephalon region in APP/PS1 transgenic C57BL6/J mouse alzheimer's disease model after 5 to 30 mins by micro PET examination relative to control; format: functional, organism-based; summary of the method: as §2
[15] = test system: Brain; test: Drug uptake in Balb-C mouse brain at 4-6 MBq after 5 mins by gamma counting; format: ADME, tissue-based; details: in vivo; summary of the method: as §1
[16] = Drug uptake in Balb-C mouse blood assessed as compound remaining after 10 mins at 4-6 MBq by gamma counting; format: ADME, tissue-based; details: read-out: Drug uptake
Summary of the method: (§3)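 Normal Balb-C mice received an iv [11C]-labeled tracer. HPLC analysis of blood and brain homogenates was done at 10 and 30 min post-injection to give percent intact tracer (n=3).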

[17] = Drug uptake in Balb-C mouse blood assessed as compound remaining at 4-6 MBq after 30 mins by gamma counting; format: ADME, tissue-based; details: read-out: Drug uptake; summary of the method: as §3
[18] = Drug uptake in Balb-C mouse brain assessed as compound remaining at 4-6 MBq after 10 mins by gamma counting; format: ADME, tissue-based; details: read-out: Drug uptake; summary of the method: as §3
[19] = Drug uptake in Balb-C mouse brain assessed as compound remaining at 4-6 MBq after 30 mins by gamma counting; format: ADME, tissue-based; details: read-out: Drug uptake; summary of the method: as §3
[20] = tested as the 11C-labelled form

T1 sequence (P05067 whole entry): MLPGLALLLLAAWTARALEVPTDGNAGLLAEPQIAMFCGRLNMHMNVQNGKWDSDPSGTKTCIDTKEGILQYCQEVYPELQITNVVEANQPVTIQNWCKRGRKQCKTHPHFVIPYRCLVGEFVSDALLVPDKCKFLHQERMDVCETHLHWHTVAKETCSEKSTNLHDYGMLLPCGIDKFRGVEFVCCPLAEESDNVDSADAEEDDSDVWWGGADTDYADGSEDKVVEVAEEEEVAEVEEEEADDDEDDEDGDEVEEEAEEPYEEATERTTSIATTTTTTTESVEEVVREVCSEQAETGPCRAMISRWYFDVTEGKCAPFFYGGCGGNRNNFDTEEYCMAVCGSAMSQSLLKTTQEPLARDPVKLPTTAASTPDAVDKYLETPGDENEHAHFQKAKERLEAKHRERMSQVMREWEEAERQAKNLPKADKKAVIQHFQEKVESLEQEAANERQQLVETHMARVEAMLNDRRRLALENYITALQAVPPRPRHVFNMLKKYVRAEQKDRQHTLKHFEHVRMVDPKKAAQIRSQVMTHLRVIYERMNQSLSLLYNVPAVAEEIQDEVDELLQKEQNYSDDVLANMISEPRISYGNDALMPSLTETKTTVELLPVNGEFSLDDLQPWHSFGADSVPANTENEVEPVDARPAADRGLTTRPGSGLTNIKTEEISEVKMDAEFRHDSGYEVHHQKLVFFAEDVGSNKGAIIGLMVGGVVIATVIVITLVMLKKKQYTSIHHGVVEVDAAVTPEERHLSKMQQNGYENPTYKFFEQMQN

Compound	inhibition [1] [%]	inhibition [2] [%]	logD [3]	Drug uptake [4] [% ID/g]	Drug uptake [5] [% ID/g]	other results
CCN(CC)c1ccc(-c2cn3c(n2)sc2cc(O)ccc23)cc1	79	91				
Nc1ccc(-c2cn3c(n2)sc2cc(O)ccc23)cc1	48	48				
COc1ccc2c(c1)sc1nc(-c3ccc(N4CCCC4)cc3)cn12	91	82	1.9	0.7	1.9	
COc1ccc2c(c1)sc1nc(-c3ccc(N)cc3)cn12	57	74				
COc1ccc2c(c1)sc1nc(-c3ccc(N(C)C)cc3)cn12	89	91	1.9	0.7	1.9	
CNc1ccc(-c2cn3c(n2)sc2cc(OC)ccc23)cc1	95	97	1.7	0.7		Ki [1]: 3.5 nM; Ki [2]: 5.8 nM; Ratio [6]: 9.1; Activity [7, 20]: Active; Activity [8]: Active; Activity [9]: inactive; Activity [10]: inactive; Activity [11]: Active; Activity [12]: inactive; Activity [13]: Active; Activity [14, 20]: Active
COc1ccc2c(c1)sc1nc(-c3ccc(NC(C)=O)cc3)cn12	44	64				
COc1ccc2c(c1)sc1nc(-c3ccc(N[11CH3])cc3)cn12						Drug uptake [15]: Active; remaining at 10 min [16]: 15%; remaining at 0.5 h [17]: 7%; remaining at 10 min [18]: 95%; remaining at 0.5 h [19]: 91%
CCN(CC)c1ccc(-c2cn3c(n2)sc2cc(OC)ccc23)cc1	79	91	2.2	0.7	1.9	
CN(C)c1ccc(-c2cn3c(n2)sc2cc(O)ccc23)cc1	85	86				
Oc1ccc2c(c1)sc1nc(-c3ccc(N4CCCC4)cc3)cn12	91	91				
CNc1ccc(-c2nc3ccc(O)cc3s2)cc1	88	83				Activity ([7]; tested as the 3H-labelled form): Active; Activity ([14]; tested as the 3H-labelled form): Active
CNc1ccc(-c2cn3c(n2)sc2cc(O)ccc23)cc1	46	73	1.2	0.7	1.9	
